Laboratory results from ChEMBL document CHEMBL1949645, “In vitro and in vivo antifilarial activity evaluation of 3,6-epoxy [1,5]dioxocines: a new class of antifilarial agents” (Bioorg Med Chem Lett, 2012).
Values after ≈ are worked out from the molar mass of the structure shown.

Tests used:
Brugia malayi [1] = test: Antifilarial activity against adult Brugia malayi by motility assay; format: functional, organism-based; conditions: for IC50: Brugia malayi
Summary of the method: (§1)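 Brugia malayi (sub-periodic strain), female adult worms or microfilariae, scored by motility following the Murthy and Chatterjee method. Compounds and reference DEC dissolved in DMSO, final DMSO below 0.1% in incubation medium; DMSO-only controls. LC100 is the concentration giving 100% loss of motility (parasite death); IC50 is the concentration giving 50% motility inhibition.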

Brugia malayi [2] = test: Antifilarial activity against microfilariae Brugia malayi by motility assay; format: functional, organism-based; conditions: for IC50: Brugia malayi; summary of the method: as §1
Brugia malayi [3] = test: Antifilarial activity against Brugia malayi infected in Meriones unguiculatus assessed as sterilized female worm at 200 mg/kg, sc administered 7 to 8 days post-adult worm transplantation for 5 days measured after 42 days; format: functional; conditions: route subcutaneous
Summary of the method: (§2)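 Dosing was s.c. once daily × 5 days: 200 mg/kg (n = 4) or 25 mg/kg (n = 6), with vehicle-treated controls (n = 4). Read-outs were peritoneal-cavity microfilaraemia status, worms recovered (mean ± SD, P vs control) and % sterilized female worms.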

Brugia malayi [4] = test: Growth inhibition of adult Brugia malayi by MTT assay; format: functional
Summary of the method: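 Adult female B. malayi worms were exposed in vitro to agents dissolved in DMSO, keeping final DMSO below 0.1%. Controls received DMSO alone. Results are given as mean % inhibition of MTT reduction.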

Brugia malayi [5] = test: Antifilarial activity against 5 to 7 months old Brugia malayi infected in Mastomys coucha assessed as sterilized female worm at 200 mg/kg, sc administered 7 to 8 days post-adult worm transplantation for 5 days measured on day 91 (reference value: 19.62%); format: functional; conditions: route subcutaneous
Summary of the method: (§3)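 Mastomys coucha harbouring B. malayi were dosed at 200 or 50 mg/kg, with vehicle-treated animals as controls. Male, female and total adult worms recovered were counted and given as mean ± SD. Sterilized female worms were reported as count (%).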

Brugia malayi [6] = test: Antifilarial activity against 5 to 7 months old Brugia malayi infected in Mastomys coucha assessed as reduction in worm burden at 200 mg/kg, sc administered 7 to 8 days post-adult worm transplantation for 5 days measured on day 91 relative to control; format: functional; parameters: scale not given: the % may be the effect or the level left; conditions: route subcutaneous; summary of the method: as §3
Brugia malayi [7] = test: Antifilarial activity against 5 to 7 months old Brugia malayi infected in Mastomys coucha assessed as sterilized female worm at 50 mg/kg, sc administered 7 to 8 days post-adult worm transplantation for 5 days measured on day 91 (reference value: 19.62%); format: functional; conditions: route subcutaneous; summary of the method: as §3
Brugia malayi [8] = test: Antifilarial activity against 5 to 7 months old Brugia malayi infected in Mastomys coucha assessed as reduction in worm burden at 50 mg/kg, sc administered 7 to 8 days post-adult worm transplantation for 5 days measured on day 91 relative to control; format: functional; parameters: scale not given: the % may be the effect or the level left; conditions: route subcutaneous; summary of the method: as §3
Brugia malayi [9] = test: Antifilarial activity against Brugia malayi infected in Meriones unguiculatus assessed as sterilized female worm at 25 mg/kg, sc administered 7 to 8 days post-adult worm transplantation for 5 days measured after 42 days; format: functional; conditions: route subcutaneous; summary of the method: as §2

With `CCC(C)c1cc(/C=C/C(=O)c2ccc(OC)cc2)cc2c1OCC1COC2O1` (racemic) the LC100 (Brugia malayi [1]) was over 10 µg/mL and the LC100 (Brugia malayi [2]) was over 10 µg/mL.

With `Cc1cc(/C=C/C(=O)c2ccccc2)cc2c1OCC1COC2O1` (racemic) the LC100 (Brugia malayi [1]) was 1.25 µg/mL, the IC50 (Brugia malayi [1]) was 1 mg/L (≈ 3.1 µM) and the LC100 (Brugia malayi [2]) was 2.5 µg/mL. The IC50 (Brugia malayi [2]) was 0.9 mg/L (≈ 2.79 µM), the Activity (Brugia malayi [3]) was 29% and the “growth inhibition (GI)” value (Brugia malayi [4]) was 15%.

For `Cc1cc(/C=C/C(=O)c2ccc(Cl)cc2)cc2c1OCC1COC2O1` (racemic), the LC100 (Brugia malayi [1]) was 1.25 µg/mL, the IC50 (Brugia malayi [1]) was 0.6 mg/L (≈ 1.68 µM) and the LC100 (Brugia malayi [2]) was 2.5 µg/mL. For the same compound, the IC50 (Brugia malayi [2]) was 1.1 mg/L (≈ 3.08 µM), the Activity (Brugia malayi [3]) was 29% and the “growth inhibition (GI)” value (Brugia malayi [4]) was 39%.

Work on `Cc1ccc(C(=O)/C=C/c2cc(C)c3c(c2)C2OCC(CO3)O2)cc1` (racemic) yielded an LC100 (Brugia malayi [1]) of 1.25 µg/mL, an IC50 (Brugia malayi [1]) of 0.4 mg/L (≈ 1.19 µM) and an LC100 (Brugia malayi [2]) of 5 µg/mL. For the same compound, the IC50 (Brugia malayi [2]) was 1.8 mg/L (≈ 5.35 µM), the Activity (Brugia malayi [3]) was 45% and the “growth inhibition (GI)” value (Brugia malayi [4]) was 22%.

Compound `COc1ccc(C(=O)/C=C/c2cc(C)c3c(c2)C2OCC(CO3)O2)cc1` (racemic) has an Activity (Brugia malayi [5]) of 24.6%, an Activity (Brugia malayi [6]) of 32.89% and an LC100 (Brugia malayi [1]) of 10 µg/mL. The IC50 (Brugia malayi [1]) was 3.5 mg/L (≈ 9.93 µM), the LC100 (Brugia malayi [2]) was over 10 µg/mL and the IC50 (Brugia malayi [2]) was 3.9 mg/L (≈ 11.1 µM). The Activity (Brugia malayi [3]) was 24% and the “growth inhibition (GI)” value (Brugia malayi [4]) was 22%.

Compound `CCC(C)c1cc(/C=C/C(=O)c2ccccc2)cc2c1OCC1COC2O1` (racemic) has an LC100 (Brugia malayi [1]) of 2.5 µg/mL, an IC50 (Brugia malayi [1]) of 0.9 mg/L (≈ 2.47 µM) and an LC100 (Brugia malayi [2]) of 5 µg/mL. The IC50 (Brugia malayi [2]) was 0.9 mg/L (≈ 2.47 µM) and the Activity (Brugia malayi [3]) was 27%.

Compound `CCC(C)c1cc(/C=C/C(=O)c2ccc(Cl)cc2)cc2c1OCC1COC2O1` (racemic) has an Activity (Brugia malayi [5]) of 17.78%, an Activity (Brugia malayi [6]) of 38.16% and an LC100 (Brugia malayi [1]) of 5 µg/mL. The IC50 (Brugia malayi [1]) was 1.6 mg/L (≈ 4.01 µM), the LC100 (Brugia malayi [2]) was 10 µg/mL and the IC50 (Brugia malayi [2]) was 3.5 mg/L (≈ 8.77 µM). It also gave an Activity (Brugia malayi [3]) of 63%.

With `CCC(C)c1cc(/C=C/C(=O)c2ccc(C)cc2)cc2c1OCC1COC2O1` (racemic) the LC100 (Brugia malayi [1]) was 10 µg/mL, the IC50 (Brugia malayi [1]) was 0.5 mg/L (≈ 1.32 µM) and the LC100 (Brugia malayi [2]) was over 10 µg/mL.

In the case of `O=C(/C=C/c1cc2c(c3ccccc13)OCC1COC2O1)c1ccccc1` (racemic), the LC100 (Brugia malayi [1]) is reported as over 10 µg/mL, the LC100 (Brugia malayi [2]) is reported as over 10 µg/mL and the “growth inhibition (GI)” value (Brugia malayi [4]) is reported as 34%.

In the case of `O=C(/C=C/c1cc2c(c3ccccc13)OCC1COC2O1)c1ccc(Cl)cc1` (racemic), the LC100 (Brugia malayi [1]) is reported as over 10 µg/mL, the LC100 (Brugia malayi [2]) is reported as over 10 µg/mL and the “growth inhibition (GI)” value (Brugia malayi [4]) is reported as 41%.

For `Cc1ccc(C(=O)/C=C/c2cc3c(c4ccccc24)OCC2COC3O2)cc1` (racemic), the LC100 (Brugia malayi [1]) was over 10 µg/mL, the LC100 (Brugia malayi [2]) was over 10 µg/mL and the “growth inhibition (GI)” value (Brugia malayi [4]) was 33%.

For `COc1ccc(C(=O)/C=C/c2cc3c(c4ccccc24)OCC2COC3O2)cc1` (racemic), the LC100 (Brugia malayi [1]) was over 10 µg/mL, the LC100 (Brugia malayi [2]) was over 10 µg/mL and the “growth inhibition (GI)” value (Brugia malayi [4]) was 35%.

With `CCN(CC)C(=O)N1CCN(C)CC1.O=C(O)CC(O)(CC(=O)O)C(=O)O` [DIETHYLCARBAMAZINE CITRATE] the Activity (Brugia malayi [7]) was 20.59%, the Activity (Brugia malayi [8]) was 20.18% and the Activity (Brugia malayi [9]) was 11%.

`CCN(CC)C(=O)N1CCN(C)CC1` [DIETHYLCARBAMAZINE] was tested, and the LC100 (Brugia malayi [1]) was 800 µg/mL, the IC50 (Brugia malayi [1]) was 289 mg/L (≈ 1450 µM) and the LC100 (Brugia malayi [2]) was 500 µg/mL. The IC50 (Brugia malayi [2]) was 354 mg/L (≈ 1780 µM) and the “growth inhibition (GI)” value (Brugia malayi [4]) was 64%.
